Assay [1] has as its system SNU-182. The experiment in a line: Growth inhibition of human SNU182 cells at <12.5 uM after 48 hrs by CCK8 assay. Format: functional, cell-based. (In general: Tetrazolium dyes change colour on reduction, which living cells bring about.)
Assay [2] concerns SNU-182. Briefly: Growth inhibition of human SNU182 cells assessed as cell survival at 12.5 uM after 48 hrs by CCK8 assay relative to control. Conditions: SNU-182, 48 h, read-out: Survival. The assay is classed as functional. The gist of the method: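 SNU182 human hepatocellular carcinoma cells were exposed to compound at 6.25, 12.5, 25, 50 and 100 µM in serum-free DMEM for 48 h. Viability was read by CCK-8, where WST-8 is reduced by cellular dehydrogenases to a soluble formazan, and expressed as survival relative to vehicle control. Values are mean±SD of triplicates.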

For assay [3], the system named is SNU-182. The experiment in a line: Growth inhibition of human SNU182 cells after 48 hrs by CCK8 assay. Format: functional, cell-based.
The test system of assay [4] is SNU-182. Briefly: Inhibition of TGFbeta1-induced epithelial-mesenchymal transition in human SNU182 cells assessed as reduction in downregulation of E-cadherin expression at 12.5 uM preincubated for 2 hrs followed by TGFbeta1 addition measured after 48 hrs by Western blot method. The assay is classed as functional, cell-based. The gist of the method:
(§1)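 SNU182 cells pretreated 2 h with single agents (12.5 or 40 µM) or the mixture (20 and 40 µM), then stimulated with TGF-β1 5 ng/ml for 48 h. E-cadherin and Snail protein detected by Western blot, with GAPDH as loading control.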
On the technique in general: A western blot detects proteins with antibodies after separation by electrophoresis.

Assay [5] deals with SNU-182. The experiment in a line: Inhibition of TGFbeta1-induced epithelial-mesenchymal transition in human SNU182 cells assessed as reduction in upregulation of Snail expression at 12.5 uM preincubated for 2 hrs followed by TGFbeta1 addition measured after 48 hrs by Western blot method. The assay is classed as functional, cell-based. A digest of the protocol: as §1
In assay [6] the test system is SNU-182. Briefly: Inhibition of TGFbeta1-induced epithelial-mesenchymal transition in human SNU182 cells assessed as reduction in MMP2 mRNA expression at 12.5 uM preincubated for 2 hrs followed by TGFbeta1 addition measured after 48 hrs by qRT-PCR method. Format: functional, cell-based. A digest of the protocol:
(§2)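 SNU182 cells pretreated 2 h with single agents (12.5 or 40 µM) or the mixture (20 or 40 µM), then TGF-β 5 ng/ml for 48 h. MMP-2 and MMP-9 mRNA measured by RT-PCR with densitometry and by qRT-PCR, fold change by the 2^-ΔΔCt method. Mean±SD of triplicates.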
Background: Quantitative PCR measures a nucleic acid by following its amplification.

Assay [7] relates to SNU-182. The experiment in a line: Inhibition of TGFbeta1-induced epithelial-mesenchymal transition in human SNU182 cells assessed as reduction in MMP9 mRNA expression at 12.5 uM preincubated for 2 hrs followed by TGFbeta1 addition measured after 48 hrs by qRT-PCR method. Format: functional, cell-based. The gist of the method:
as §2

The source made the active and inactive calls. The calls are words filed in the database; no cut-off is given here.

For the compound `CCCCC/C=C/C(=O)CCc1ccc(O)c(OC)c1` [SHOGAOL], in the assay on SNU-182 [1], the “growth inhibition (GI)” value was “inactive”. The viability at 12.5 µM with SNU-182 [2] was greater than 90%. Besides, the “growth inhibition (GI)” value with SNU-182 [3] was “Dose-dependent effect”. In addition, the inhibition result in the assay with SNU-182 [4], in the assay on SNU-182 [5], with SNU-182 [6] and in the assay with SNU-182 [7] was “inactive” each time.
